Experimental data: ChEMBL document CHEMBL4270599, “Synthesis of a 3'-C-ethynyl-β-d-ribofuranose purine nucleoside library: Discovery of C7-deazapurine analogs as potent antiproliferative nucleosides” (Eur J Med Chem, 2018)

How the values were obtained:
MDA-MB-435 [1] = experiment: Growth inhibition of human MDA-MB-435 cells assessed as cell growth at 10^-7 M incubated for 48 hrs by sulforhodamine B assay relative to control; format: functional; conditions: MDA-MB-435, 48 h, read-out: Activity
HCC 2998 = experiment: Growth inhibition of human HCC2998 cells assessed as cell growth at 10^-7 M incubated for 48 hrs by sulforhodamine B assay relative to control; format: functional; conditions: HCC 2998, 48 h, read-out: Activity
ACHN = experiment: Growth inhibition of human ACHN cells assessed as cell growth at 10^-8 M incubated for 48 hrs by sulforhodamine B assay relative to control; format: functional; conditions: read-out: Activity
TK-10 = experiment: Growth inhibition of human TK10 cells assessed as cell growth at 10^-5 M incubated for 48 hrs by sulforhodamine B assay relative to control; format: functional; conditions: TK-10, 48 h, read-out: Activity
M14 [2] = experiment: Growth inhibition of human M14 cells assessed as cell growth at 10^-7 M incubated for 48 hrs by sulforhodamine B assay relative to control; format: functional; conditions: M14, 48 h, read-out: Activity
HCT-116 [3] = experiment: Growth inhibition of human HCT116 cells assessed as cell growth at 10^-4 M incubated for 48 hrs by sulforhodamine B assay relative to control; format: functional; conditions: HCT-116, 48 h, read-out: Activity
M14 [4] = experiment: Growth inhibition of human M14 cells assessed as cell growth at 10^-8 M incubated for 48 hrs by sulforhodamine B assay relative to control; format: functional; conditions: M14, 48 h, read-out: Activity
PC-3 [5] = experiment: Growth inhibition of human PC3 cells assessed as cell growth at 10^-6 M incubated for 48 hrs by sulforhodamine B assay relative to control; format: functional; conditions: PC-3, 48 h, read-out: Activity
NCI-H322M = experiment: Growth inhibition of human NCI-H322M cells assessed as cell growth at 10^-8 M incubated for 48 hrs by sulforhodamine B assay relative to control; format: functional; conditions: read-out: Activity
HT-29 = experiment: Growth inhibition of human HT-29 cells assessed as cell growth at 10^-4 M incubated for 48 hrs by sulforhodamine B assay relative to control; format: functional; conditions: HT-29, 48 h, read-out: Activity
CCRF-CEM = experiment: Cytotoxicity against human CCRF-CEM cells after 48 hrs by SRB assay; format: functional; conditions: for GI50: read-out: GI50
SK-MEL-28 = experiment: Growth inhibition of human SK-MEL-28 cells assessed as cell growth at 10^-6 M incubated for 48 hrs by sulforhodamine B assay relative to control; format: functional; conditions: SK-MEL-28, 48 h, read-out: Activity
IGROV-1 = experiment: Growth inhibition of human IGROV1 cells assessed as cell growth at 10^-8 M incubated for 48 hrs by sulforhodamine B assay relative to control; format: functional; conditions: IGROV-1, 48 h, read-out: Activity
[6] = Antiproliferative activity against HMVEC-d cells after 4 days by Coulter counter method; format: cell-based; conditions: Homo sapiens, 96 h
Procedure, shortened: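 Primary HUVEC, primary HMVEC-d and the HMEC-1 line seeded at 20,000 cells/well in gelatin-coated plates in EC growth medium (EGM2). After overnight incubation, 5-fold compound dilutions added. Cells proliferated four days with compound, then trypsinized and counted by Coulter counter to derive IC₅₀.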

HCT-116 [7] = experiment: Growth inhibition of human HCT116 cells assessed as cell growth at 10^-6 M incubated for 48 hrs by sulforhodamine B assay relative to control; format: functional; conditions: HCT-116, 48 h, read-out: Activity
MDA-MB-468 = experiment: Growth inhibition of human MDA-MB-468 cells assessed as cell growth at 10^-8 M incubated for 48 hrs by sulforhodamine B assay relative to control; format: functional; conditions: MDA-MB-468, 48 h, read-out: Activity
SK-MEL-5 = experiment: Growth inhibition of human SK-MEL-5 cells assessed as cell growth at 10^-7 M incubated for 48 hrs by sulforhodamine B assay relative to control; format: functional; conditions: SK-MEL-5, 48 h, read-out: Activity
NCI-H460 = experiment: Cytotoxicity against human NCI-H460 cells after 48 hrs by SRB assay; format: functional; conditions: NCI-H460, 48 h; for GI50: read-out: GI50; for TGI: read-out: TGI
SN12C = experiment: Growth inhibition of human SN12C cells assessed as cell growth at 10^-4 M incubated for 48 hrs by sulforhodamine B assay relative to control; format: functional; conditions: read-out: Activity
SW-620 [8] = experiment: Growth inhibition of human SW620 cells assessed as cell growth at 10^-7 M incubated for 48 hrs by sulforhodamine B assay relative to control; format: functional; conditions: SW-620, 48 h, read-out: Activity
SNB-19 = experiment: Growth inhibition of human SNB19 cells assessed as cell growth at 10^-7 M incubated for 48 hrs by sulforhodamine B assay relative to control; format: functional; conditions: SNB-19, 48 h, read-out: Activity
PC-3 [9] = experiment: Growth inhibition of human PC3 cells assessed as cell growth at 10^-8 M incubated for 48 hrs by sulforhodamine B assay relative to control; format: functional; conditions: PC-3, 48 h, read-out: Activity
MCF7 = experiment: Growth inhibition of human MCF7 cells assessed as cell growth at 10^-8 M incubated for 48 hrs by sulforhodamine B assay relative to control; format: functional; conditions: MCF7, 48 h, read-out: Activity
OVCAR-5 = experiment: Growth inhibition of human OVCAR5 cells assessed as cell growth at 10^-6 M incubated for 48 hrs by sulforhodamine B assay relative to control; format: functional; conditions: OVCAR-5, 48 h, read-out: Activity
LOX IMVI = experiment: Cytotoxicity against human LOXIMVI cells after 48 hrs by SRB assay; format: functional; conditions: for GI50: read-out: GI50; for CC50: read-out: LC50 (the source's name); for TGI: read-out: TGI
HOP-62 = experiment: Growth inhibition of human HOP62 cells assessed as cell growth at 10^-6 M incubated for 48 hrs by sulforhodamine B assay relative to control; format: functional; conditions: HOP-62, 48 h, read-out: Activity
HCT-15 = experiment: Growth inhibition of human HCT15 cells assessed as cell growth at 10^-6 M incubated for 48 hrs by sulforhodamine B assay relative to control; format: functional; conditions: HCT-15, 48 h, read-out: Activity
SF-295 = experiment: Growth inhibition of human SF295 cells assessed as cell growth at 10^-8 M incubated for 48 hrs by sulforhodamine B assay relative to control; format: functional; conditions: SF-295, 48 h, read-out: Activity
SNB-75 = experiment: Growth inhibition of human SNB75 cells assessed as cell growth at 10^-7 M incubated for 48 hrs by sulforhodamine B assay relative to control; format: functional; conditions: SNB-75, 48 h, read-out: Activity
MDA-MB-435 [10] = experiment: Growth inhibition of human MDA-MB-435 cells assessed as cell growth at 10^-6 M incubated for 48 hrs by sulforhodamine B assay relative to control; format: functional; conditions: MDA-MB-435, 48 h, read-out: Activity
SW-620 [11] = experiment: Growth inhibition of human SW620 cells assessed as cell growth at 10^-5 M incubated for 48 hrs by sulforhodamine B assay relative to control; format: functional; conditions: SW-620, 48 h, read-out: Activity
UO-31 = experiment: Growth inhibition of human UO31 cells assessed as cell growth at 10^-6 M incubated for 48 hrs by sulforhodamine B assay relative to control; format: functional; conditions: UO-31, 48 h, read-out: Activity
[12] = read-out: LC50 (the source's name)
[13] = read-out: pLC50 (the source's name) (converted)

SMILES	growth at 0.1 µM (MDA-MB-435 [1])	growth at 0.1 µM (HCC 2998)	growth at 0.01 µM (ACHN)	growth at 0.1 µM (M14 [2])	growth at 100 µM (HCT-116 [3])	growth at 0.01 µM (M14 [4])	growth at 1 µM (PC-3 [5])	growth at 0.01 µM (NCI-H322M)	GI50 (CCRF-CEM)	TGI (CCRF-CEM; read-out: TGI)	TGI (CCRF-CEM; read-out: pTGI)	growth at 1 µM (SK-MEL-28)	growth at 0.01 µM (IGROV-1)	IC50 [6]	growth at 0.01 µM (MDA-MB-468)	growth at 0.1 µM (SK-MEL-5)	TGI (NCI-H460)	growth at 100 µM (SN12C)	growth at 0.1 µM (SW-620 [8])	growth at 0.1 µM (SNB-19)	further results
C#C[C@@]1(O)[C@@H](CO)O[C@@H](n2cc(Br)c3c(N)ncnc32)[C@@H]1O	51 to 70%	73 to 80%	97%	56 to 81%	3 to 5%	92 to 94%	8 to 12%	91 to 95%	0.14 to 0.285 µM	> 100 µM	> 100 µM	61 to 68%	81 to 88%	0.0019 µM	88 to 99%	30 to 71%	1.54 to 5.27 µM	1 to 5%	18 to 45%	6 to 71%	growth at 10 µM (TK-10): 12%; growth at 100 µM (HT-29): 1 to 2%; CC50 (CCRF-CEM; [12]): > 100 µM; growth at 1 µM (HCT-116 [7]): 2 to 3%; GI50 (NCI-H460): 0.0171 to 0.05 µM; CC50 (NCI-H460; [12]): > 100 µM; growth at 0.01 µM (PC-3 [9]): 86 to 92%; growth at 0.01 µM (MCF7): 60 to 74%; growth at 1 µM (OVCAR-5): 33 to 56%; GI50 (LOX IMVI): 0.029 to 0.105 µM; CC50 (LOX IMVI): 0.72 to 2.13 µM; TGI (LOX IMVI): 0.176 to 0.351 µM; growth at 1 µM (HOP-62): 12 to 29%; growth at 1 µM (HCT-15): 4 to 7%; growth at 0.01 µM (SF-295): 90 to 96%; growth at 0.1 µM (SNB-75): 81 to 96%; growth at 1 µM (MDA-MB-435 [10]): 15 to 28%; growth at 10 µM (SW-620 [11]): 4 to 5%
C#C[C@@]1(O)[C@@H](CO)O[C@@H](n2cc(I)c3c(N)ncnc32)[C@@H]1O	66 to 73%	70 to 75%	98%	67 to 75%	4%	85 to 94%	13 to 14%	75 to 86%	0.249 to 0.295 µM	> 100 µM	> 100 µM	62 to 78%	39 to 60%	< 0.00128 µM	81 to 93%	62 to 65%	1.67 to 2.18 µM	6%	39%	34 to 59%	CC50 (CCRF-CEM; [13]): > 100 µM; growth at 1 µM (HCT-116 [7]): 5 to 6%; GI50 (NCI-H460): 0.0584 to 0.137 µM; CC50 (NCI-H460; [12]): 75.4 to 100 µM; growth at 0.01 µM (PC-3 [9]): 81 to 84%; growth at 0.01 µM (MCF7): 35 to 54%; growth at 1 µM (OVCAR-5): 43 to 64%; GI50 (LOX IMVI): 0.0397 to 0.0812 µM; CC50 (LOX IMVI): > 100 µM; TGI (LOX IMVI): 0.241 to 1.22 µM; growth at 1 µM (UO-31): 20 to 28%; growth at 1 µM (HOP-62): 33 to 61%; growth at 1 µM (HCT-15): 11 to 20%; growth at 0.01 µM (SF-295): 90%; growth at 0.1 µM (SNB-75): 81 to 83%; growth at 1 µM (MDA-MB-435 [10]): 34 to 46%; growth at 10 µM (SW-620 [11]): 4%
C#C[C@@]1(O)[C@@H](CO)O[C@@H](n2cc(Cl)c3c(N)ncnc32)[C@@H]1O	60 to 69%	79 to 80%	95%	69 to 79%	3 to 4%	93 to 94%	9 to 11%	93 to 100%	0.239 to 0.257 µM	> 100 µM	> 100 µM	32 to 43%	91 to 94%	< 0.00128 µM	97 to 103%	55 to 69%	0.226 to 0.753 µM	1%	34 to 50%	12 to 70%	growth at 100 µM (HT-29): 1%; CC50 (CCRF-CEM; [12]): > 100 µM; CC50 (NCI-H460; [13]): > 100 µM; growth at 0.01 µM (PC-3 [9]): 91 to 94%; growth at 0.01 µM (MCF7): 67 to 75%; growth at 1 µM (OVCAR-5): 23 to 38%; GI50 (LOX IMVI): 0.036 to 0.0814 µM; CC50 (LOX IMVI): 0.756 to 0.871 µM; TGI (LOX IMVI): 0.226 to 0.284 µM; growth at 1 µM (HOP-62): 2 to 10%; growth at 1 µM (HCT-15): 1%; growth at 0.01 µM (SF-295): 82 to 92%; growth at 0.1 µM (SNB-75): 104 to 110%
